Screening results from PubChem BioAssay.
Yeast life ext – yeast lifespan extension. S. cerevisiae growth with nicotinamide, OD615; deaD strain in restrictive glucose medium. inhibition of the nicotinamide effect, % at 10 µM. actives 0.68% (n = 130,000). AID 775;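 active means inhibition above a set limit, placed 3 SD over the median of all compounds, cut at about 26% in these data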
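Assay system: engineered S. cerevisiae DeaD replicative-lifespan strain, galactose-grown log-phase cells; Buffer or medium: CSMM-D glucose medium, restrictive; Probe or stimulus: nicotinamide 1.5 mM; Compound: single dose 10 µM compound, 0.25% DMSO; Schedule: 4 h preincubation then 48 h treatment at 30 °C; Technique: OD615 measurement.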
RAM network inh – inhibitors of the yeast RAM network; inhibition, % at 50 µM; actives 1.8% (n = 190,000); S. cerevisiae dse1pr::URA3 reporter, 5-FOA growth OD615, 2 d; analog-sensitive cbk1-as2 kinase mutant strain;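 active means inhibition above a set limit, 3 SD over mean compound inhibition, cut at about 8.4% in these data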;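 further: inhibition rescues growth on 5-FOA so higher OD means more RAM inhibition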
BB579 growth dn – yeast BB579 growth reduction in restrictive medium; S. cerevisiae BB579 growth, OD615, 48 h; inhibition, % at 10 µM; actives 0.51% (n = 140,000);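 active means inhibition above a set limit, 3 SD over the mean compound inhibition, cut at about 44% in these data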
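Detection: OD615 turbidity measurement; Material: Saccharomyces cerevisiae DeaD strain BB579, replicative lifespan model yeast; Timing: 48 h exposure, 30 °C; Doses: single 10 µM dose; Medium: CSMM-D restrictive synthetic medium containing dextrose (glucose); Controls: amphotericin B at 10 µg/mL as positive control.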
Of the large screens only hits and unclear results are named; the others gave an inactive call. Rows were chosen to be rich in hits. Some 2.6% of all compounds tested hit in one or more screens of this group.

CCN(CC)Cc1c(O)c(Cl)cc2c(C)c(C)c(=O)oc12	Yeast life ext 88
O=C(O)CCCNS(=O)(=O)/C=C/c1ccccc1	none (no result: Yeast life ext, BB579 growth dn)
O=C(Nc1ccc(Cl)c(S(=O)(=O)N2CCOCC2)c1)c1ccccc1-c1ccc(C(F)(F)F)cc1	none
CCOC(=O)c1cc2sc(C)cc2n1CCCN1C(=O)c2ccccc2C1=O	RAM network inh 11
CC(C)(C)c1cc(=O)n(-c2ccccc2)[nH]1	none
CCc1cc(=O)oc2cc(C)c(CN3CCCC3)c(O)c12	none
Cc1ccc2nc(NC(=O)c3ccc(Cn4cc(Cl)cn4)o3)sc2c1	none
CNC(=S)N(Cc1ccc(OC)cc1)C1CC(=O)N(c2ccc(C(=O)OC)cc2)C1=O (stereo unspecified)	none
Cc1ccc(C(=O)NNC(=S)NC(=O)c2ccc(Cl)cc2Cl)cc1	Yeast life ext 31.3
O=C(COC(=O)/C=C/c1cccs1)Nc1cccc(S(=O)(=O)N2CCCC2)c1	none (no result: Yeast life ext, BB579 growth dn)
CCN1C(=O)/C(=C\c2cn(CCC#N)nc2-c2ccc(F)cc2)SC1=S	none
Cc1ccc(C)c(/C=C/C(=O)c2ccccc(=O)c2O)c1	BB579 growth dn 99
CSc1nc(-c2ccc(N(C)C)cc2)c(C#N)c(=O)n1C	none (no result: Yeast life ext, BB579 growth dn)
O=C1/C(=C\c2ccco2)SC(=S)N1Cc1ccccc1	none
CCOC(=O)CN(C(=O)CSc1nnc2c(n1)[nH]c1c(C)cc(C)cc12)c1ccccc1	RAM network inh 8.9
O=C1CN(CC(=O)N2CCCCC2)c2ccccc2O1	BB579 growth dn 46
COc1ccc(C2C3=C(CC(C)(C)CC3=O)Nc3c2c(=O)[nH]c(=O)n3Cc2ccccc2)cc1OC (stereo unspecified)	none
O=C(NCC1CCCO1)c1ccc2c(=O)n(CC3CCCO3)c(SCC(=O)N3CCCC3)nc2c1 (stereo unspecified)	none (no result: Yeast life ext, BB579 growth dn)
O=C(COc1ccc2ccccc2c1)Nc1ccc(S(=O)(=O)N2CCCCCC2)cc1	none (no result: Yeast life ext)
Cc1occc1-c1nnc(SCC(=O)c2ccc(F)cc2)n1Cc1ccco1	none
O=C(CSc1nc2ncc(Cl)cc2[nH]1)N(Cc1ccccc1)C1CCS(=O)(=O)C1 (stereo unspecified)	none (no result: Yeast life ext, BB579 growth dn)
COc1ccc([N+](=O)[O-])cc1NC(=O)CSc1ccc2ccccc2c1	RAM network inh 8.4
COCCCNCCOCCOc1ccc(Cl)cc1C(C)(C)C	none
O=[N+]([O-])c1cccc(C2Nc3cccc4cccc(c34)N2)c1	none
CCOC(=O)c1cc2sc(C)cc2n1CC(=O)N(CC)CC	none
CCCN(C(=O)COc1ccc(Cl)cc1Cl)c1c(N)n(Cc2ccccc2)c(=O)[nH]c1=O	none (no result: Yeast life ext, BB579 growth dn)
CCC1Oc2ccc(C)cc2N(CC(=O)NCC2COc3ccccc3O2)C1=O (stereo unspecified)	none
O=C(Nc1ccc(Br)c2cccnc12)c1ccc(Cn2cc(Cl)cn2)o1	RAM network inh 11
Cc1ccc(/C=C/C(=O)c2ccccc(=O)c2O)c(C)c1	BB579 growth dn 99
O=C(NNC1=NCCC1)c1cccc(Br)c1	none
COc1ccc(Oc2nc3ccccc3nc2C(F)(F)F)cc1	none
Cc1cc(S(=O)(=O)Nc2cccnc2)c(C)s1	none
Cc1cc(S(=O)(=O)Nc2ccc3ccccc3c2)c(C)s1	RAM network inh 9.2
CCOC(=O)c1c(-c2ccccc2)csc1NC(=O)CSc1nncs1	RAM network inh 11
Cc1csc(NC(=O)Cc2coc3cc(C)c(C(C)C)cc23)n1	BB579 growth dn 82.7
CC(C)Cc1cc(C(=O)Nc2sc3c(c2C#N)CCC3)no1	RAM network inh 10
COC(=O)c1c(NC(=O)Cc2cccs2)sc(C(=O)N2CCCCC2)c1C	Yeast life ext 28.6, RAM network inh 10.3
C=CCn1c(O)c(C(CC)=NCc2cccnc2)c(=O)[nH]c1=O	none (no result: Yeast life ext)
CCN(CC)S(=O)(=O)c1ccc(OC)c(NC(=S)Nc2cc(C)ccc2C)c1	none
COc1ccc(S(=O)(=O)NCC2CCC(C(=O)NCC(OC)OC)CC2)cc1 (stereo unspecified)	none (no result: Yeast life ext, BB579 growth dn)
Cc1cc(C(=O)Nc2sc3c(c2C#N)CCCC3)no1	none
O=C(Nc1ccccc1)C1=C[C@@H](c2ccc(Br)cc2)C[C@@H](OCCCCO)O1	none (no result: Yeast life ext, BB579 growth dn)
CCc1ccc(S(=O)(=O)NCc2csc(-c3ccccc3)n2)s1	none
COc1ccc([N+](=O)[O-])cc1NC(=O)CSc1nc(C)cc(C)n1	none
Oc1cccc(C=NCc2ccccc2)c1O	BB579 growth dn 98.1
Cc1ccc(SCC(=O)N2N=CCC2c2ccccc2)cc1 (stereo unspecified)	none (no result: Yeast life ext, BB579 growth dn)
N#Cc1c(NC(=O)CSc2nnc(-c3ccncc3)n2CC2CCCO2)sc2c1CCCC2 (stereo unspecified)	none
CCOC(=O)c1c(-c2ccccc2)csc1NC(=O)CSc1nnnn1C	none
Cc1ccc(C2CC(C(F)(F)F)n3nc(C(=O)Nc4c(C)n(C)n(-c5ccccc5)c4=O)cc3N2)cc1 (stereo unspecified)	RAM network inh 9.9 (no result: Yeast life ext, BB579 growth dn)
c1cncc(-c2nnc(-c3cccnc3)nn2)c1	BB579 growth dn 53
CC(C)c1ccc(C(=O)NC2=NCCS2)cc1	none
COC(=O)c1sc(NC(=O)/C=C/c2ccc(C)o2)nc1C	none
COCCNC(=O)C(=O)NNS(=O)(=O)c1ccc2ccccc2c1	none (no result: Yeast life ext, BB579 growth dn)
CCN(CC)S(=O)(=O)c1cccc(C(=O)N/N=C/c2ccc(O)c(O)c2O)c1	none
Cc1ccccc1C(=O)NC(NC(=O)c1ccccc1C)c1cccc([N+](=O)[O-])c1	none
COc1ccc(Cl)cc1N(CC(=O)NCC(C)C)S(=O)(=O)c1ccc(C)c([N+](=O)[O-])c1	none
Cc1nc2cc3ccccc3cc2c(=O)[nH]1	BB579 growth dn 45
CC1CCCN(CCOc2ccc3ccccc3c2Br)C1 (stereo unspecified)	none (no result: Yeast life ext, BB579 growth dn)
O=C(O)c1ccccc1C(=O)NNc1ccc(Cl)cc1	BB579 growth dn 93
CC(C)CNC(=O)CSc1nnc(CN2CCCCCC2=O)n1-c1ccccn1	Yeast life ext 29
O=C(c1ccco1)n1nc(-c2ccc(Cl)cc2)nc1NCc1ccco1	RAM network inh 9.4
CCOc1ccc(/C=N/Nc2ccc(C(F)(F)F)cc2[N+](=O)[O-])cc1O	none
COc1cccc(CNC(=O)Cn2cc3c(n2)CCCC3)c1	none
C=CCn1c(SCC(=O)O)nc2sc(CC)cc2c1=O	none (no result: Yeast life ext, BB579 growth dn)
COc1cc(-c2nc3c(c(C)nn3-c3ccccc3)c3cc(OC)c(OC)cc23)ccc1O	RAM network inh 8.9
O=C(CSc1nnc(-c2cc3ccccc3cc2O)n1Cc1ccco1)c1ccc(F)cc1	RAM network inh 8.4
O=C(Cc1ccccc1)NNC(=S)Nc1ccccc1	none (no result: Yeast life ext, BB579 growth dn)
CSCCC(NC(=O)c1ccc(Cl)cc1)C(=O)O (stereo unspecified)	none (no result: Yeast life ext, BB579 growth dn)
O=C(Nc1ccc2nc3n(c(=O)c2c1)CCCC3)c1cccc([N+](=O)[O-])c1	RAM network inh 8.8
Cc1ccc(C(=O)NCC(=O)OCC(=O)Nc2cc(C)c(C)cc2[N+](=O)[O-])cc1	none
CCN1C(=O)N[C@H](c2ccc(Br)cc2)C(C(C)=O)=C1C	Yeast life ext 40
O=C(CNC(=O)c1ccncc1)N/N=C/c1cc(Br)ccc1O	none
Cc1ccc(Cl)cc1Nc1nc(-c2sc(NC(=O)c3ccccc3)nc2C)cs1	RAM network inh 9.3
Cc1ccc(C[n+]2cccc(-c3ccccc3)c2)c(C)c1	none
COc1cc(-c2nc(-c3ccc4c(c3)-c3ccccc3S4(=O)=O)c(-c3ccccc3)[nH]2)cc(OC)c1OC	none
S=C(Nc1ccc(Br)cc1)NC1CCCCC1	none
